The source made the active and inactive calls. No cut-off for these calls is given here.
Key:
[1] = biological target: Soluble guanylate cyclase (Homo sapiens) (UniProt Q02153+O75343+P33402+Q02108); test: Activation of sGC in human hCMEC/D3 cells assessed as production of cGMP per million cells using [3H]-cGMP after 1 hr by liquid scintillation counting; format: cell-based; conditions: CMEC/D3
Outline: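 hCMEC/D3 cells (1×10^6, collagen-coated wells, supplemented EBM-2, 37°C, 5% CO2) switched to Hepes-Ca2+ buffer pH 7.4 with 1 mM IBMX. Exposed 1 h at 37°C to 0.1, 1, 5 or 10 μM; SNP 1 mM as reference NO donor. Ethanol-permeabilized, residue taken up in Tris-EDTA pH 8. cGMP quantified by [3H]-cGMP competitive radioimmunoassay with scintillation counting against a [3H]-cGMP titration curve; expressed as pmol/10^6 cells. Mean ± SEM, one-way ANOVA.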

[2] = system: Brain; test: Synaptic plasticity activity in hippocampal brain slices of C57BL/6 mouse assessed as protection against amyloid beta (1 to 42)-induced long-term potentiation inhibition after 20 mins; format: functional; set-up: scale not given: the % may be the effect or the level left
Outline: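 Hippocampal slices (400 μm) from 30-day-old male C57BL/6 mice, recovered at 32°C in ACSF. Oligomerized Aβ42 (final 200 nM) was mixed with compound (final 2 μM), pre-incubated 30 min, then perfused 20 min before HFS. Schaffer collateral stimulation; CA1 fEPSP peak amplitude recorded 60 min post-HFS. LTP taken as mean over 55–60 min as % of baseline. Mean ± SEM, unpaired t-test.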

[3] = biological target: T1, Amyloid-beta precursor protein (Homo sapiens, UniProt P05067); test: Inhibition of Amyloid beta (1 to 40) (unknown origin) aggregation assessed as amount of fibrils formation after 2 hrs by thioflavin T based spectrofluorimetric method
Outline: (§1)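 Aβ40 pretreated in HFIP to remove preaggregates, then 30 μM peptide incubated 2 h at room temperature with inhibitor in PBS pH 7.4 (2% HFIP, 5% DMSO). ThT (3 μM, in 50 mM phosphate pH 6.0) fluorescence read at ex 450/em 486 nm. Inhibition = 100 − [(Fi−Fb)/F0×100]. IC50 from 5–7 concentrations in triplicate, ≥3 independent experiments, nonlinear regression; weaker compounds given as % inhibition ± SE at 100 μM.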

[4] = Cytotoxicity against human hCMEC/D3 cells at 10 to 20 uM after 18 hrs by lactate dehydrogenase assay; format: cell-based; conditions: hcmec/d3, 18 h
[5] = Cytotoxicity against human hCMEC/D3 cells up to 1 uM after 18 hrs by lactate dehydrogenase assay; format: cell-based; conditions: hcmec/d3, 18 h
[6] = biological target: T1, Amyloid-beta precursor protein; test: Inhibition of Amyloid beta (1 to 42) (unknown origin) aggregation assessed as amount of fibrils formation after 5 days by thioflavin T based spectrofluorimetric method
[7] = biological target: Microtubule-associated protein tau (Homo sapiens) (UniProt P10636); test: Inhibition of wild type human recombinant tau 2N4R aggregation assessed as reduction of formation rate and number of aggregates at 1 uM after 48 hrs using Congo Red staining
Outline: (§2)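 Recombinant human tau 2N4R, expressed in E. coli BL21(DE3), used at 8 μM with 300 μg/mL heparin in 35 mM MES pH 7.4, 1 mM DTT at 37°C, alone or with compound at 1 μM (final). Aliquots taken at 2 and 5 days, stained with Congo Red and examined under polarized light; also negatively stained with uranyl acetate for EM at 30,000 magnification.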

[8] = biological target: Microtubule-associated protein tau (Homo sapiens) (UniProt P10636); test: Inhibition of wild type human recombinant tau 2N4R aggregation assessed as reduction of formation rate and number of aggregates at 1 uM after 5 days using Congo Red staining; outline: as §2
[9] = biological target: T1, Amyloid-beta precursor protein; test: Inhibition of Amyloid beta (1 to 40) (unknown origin) aggregation assessed as amount of fibrils formation at 100 uM after 2 hrs by thioflavin T based spectrofluorimetric method; outline: as §1

T1 sequence (P05067 whole entry): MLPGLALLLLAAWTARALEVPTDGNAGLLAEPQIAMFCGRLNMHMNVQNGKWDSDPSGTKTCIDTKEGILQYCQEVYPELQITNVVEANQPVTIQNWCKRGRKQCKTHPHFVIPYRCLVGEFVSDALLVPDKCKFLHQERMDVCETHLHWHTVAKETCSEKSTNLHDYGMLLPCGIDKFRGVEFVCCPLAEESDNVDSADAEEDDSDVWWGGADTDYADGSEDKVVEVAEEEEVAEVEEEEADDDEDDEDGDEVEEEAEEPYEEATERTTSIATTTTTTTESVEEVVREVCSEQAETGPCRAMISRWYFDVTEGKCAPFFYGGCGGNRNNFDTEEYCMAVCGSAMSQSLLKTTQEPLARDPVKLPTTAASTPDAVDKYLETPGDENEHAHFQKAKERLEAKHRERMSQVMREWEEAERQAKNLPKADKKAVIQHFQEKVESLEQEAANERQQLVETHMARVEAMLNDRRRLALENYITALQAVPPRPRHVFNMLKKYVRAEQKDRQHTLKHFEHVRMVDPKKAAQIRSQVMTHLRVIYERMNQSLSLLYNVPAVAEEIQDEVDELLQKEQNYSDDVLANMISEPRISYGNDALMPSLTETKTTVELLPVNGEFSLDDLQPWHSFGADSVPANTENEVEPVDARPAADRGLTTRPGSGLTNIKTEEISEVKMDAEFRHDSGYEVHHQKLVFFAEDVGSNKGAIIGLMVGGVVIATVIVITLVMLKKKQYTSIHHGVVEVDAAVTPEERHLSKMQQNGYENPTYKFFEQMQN
Chain of Microtubule-associated protein tau (Homo sapiens) (P10636 whole entry): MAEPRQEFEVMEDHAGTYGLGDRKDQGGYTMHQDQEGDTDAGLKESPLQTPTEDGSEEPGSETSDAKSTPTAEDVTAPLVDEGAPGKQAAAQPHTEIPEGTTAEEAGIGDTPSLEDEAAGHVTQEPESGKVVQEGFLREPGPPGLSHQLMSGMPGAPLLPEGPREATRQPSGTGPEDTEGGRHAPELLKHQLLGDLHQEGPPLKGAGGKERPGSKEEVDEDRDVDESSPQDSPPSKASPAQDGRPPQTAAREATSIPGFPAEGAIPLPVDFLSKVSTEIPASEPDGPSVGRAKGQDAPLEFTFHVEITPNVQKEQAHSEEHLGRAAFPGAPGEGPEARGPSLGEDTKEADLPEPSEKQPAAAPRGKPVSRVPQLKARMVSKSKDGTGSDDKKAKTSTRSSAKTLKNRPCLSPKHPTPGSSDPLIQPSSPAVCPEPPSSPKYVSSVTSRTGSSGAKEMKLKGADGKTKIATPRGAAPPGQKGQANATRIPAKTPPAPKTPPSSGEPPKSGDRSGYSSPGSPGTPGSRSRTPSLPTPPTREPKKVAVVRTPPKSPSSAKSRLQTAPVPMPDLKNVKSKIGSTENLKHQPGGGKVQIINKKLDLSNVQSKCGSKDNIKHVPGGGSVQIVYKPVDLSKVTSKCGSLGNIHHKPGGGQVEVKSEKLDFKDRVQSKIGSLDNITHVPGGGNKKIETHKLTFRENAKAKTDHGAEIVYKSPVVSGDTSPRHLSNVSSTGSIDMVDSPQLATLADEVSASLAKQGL

Activity [1]	IC50 [3]	IC50 [6]	inhibition [7]	inhibition [8]	inhibition [9]	inhibition [3]	SMILES	Activity [2]	Activity [4]	Activity [5]
Dose-dependent effect	8.1 µM	7.7 µM	Active	Active	–	–	CCN1/C(=C/C=C/c2sc3ccccc3[n+]2CC)Sc2ccc(OCCCO[N+](=O)[O-])cc21.[I-]	69.3%	Non-toxic	Non-toxic
Dose-dependent effect	–	–	–	–	17%	–	CCN1/C(=C/C=C/c2sc3ccc(OCc4no[n+]([O-])c4C(N)=O)cc3[n+]2CC)Sc2ccc(OCc3no[n+]([O-])c3C(N)=O)cc21.O=S(=O)([O-])C(F)(F)F	–	Non-toxic	Non-toxic
Dose-dependent effect	–	–	–	–	–	inactive	CCCOc1ccc2c(c1)N(CC)/C(=C/C=C/c1sc3ccc(OCCC)cc3[n+]1CC)S2.[I-]	–	Non-toxic	Non-toxic
–	3.1 µM	3.3 µM	–	–	–	–	CCN1/C(=C/C=C/c2sc3ccccc3[n+]2CC)Sc2ccccc21.[I-]	34.7%	Non-toxic	Non-toxic
Dose-dependent effect	–	–	–	–	26%	–	CCN1/C(=C/C=C/c2sc3ccccc3[n+]2CC)Sc2ccc(OCc3no[n+]([O-])c3C(N)=O)cc21.[I-]	–	Non-toxic	Non-toxic
–	4.5 µM	–	–	–	–	–	CN(C)c1ccc2nc3ccc(=[N+](C)C)cc-3sc2c1	–	–	–
Dose-dependent effect	21 µM	–	Active	Active	–	–	CCN1/C(=C/C=C/c2sc3ccccc3[n+]2CC)Sc2ccc(Oc3no[n+]([O-])c3S(=O)(=O)c3ccccc3)cc21.[I-]	–	Non-toxic	Non-toxic
Dose-dependent effect	1.8 µM	1.6 µM	Active	Active	–	–	CCN1/C(=C/C=C/c2sc3ccccc3[n+]2CC)Sc2ccc(Oc3no[n+]([O-])c3-c3ccccc3)cc21.[I-]	90.8%	Non-toxic	Non-toxic
Dose-dependent effect	7 µM	0.8 µM	–	–	–	–	CCCOc1ccc2c(c1)N(CC)/C(=C/C=C/c1sc3ccccc3[n+]1CC)S2.[I-]	–	Non-toxic	Non-toxic
Dose-dependent effect	–	–	Active	Active	26%	–	CCN1/C(=C/C=C/c2sc3ccc(OCCCO[N+](=O)[O-])cc3[n+]2CC)Sc2ccc(OCCCO[N+](=O)[O-])cc21.O=S(=O)([O-])C(F)(F)F	–	Non-toxic	Non-toxic

Reference: ChEMBL document CHEMBL3593200, “NO-donor thiacarbocyanines as multifunctional agents for Alzheimer's disease” (Bioorg Med Chem, 2015)
